This passage reports Activity and Cmax results from ChEMBL document CHEMBL1139013, “Synthesis and biological evaluation of novel 9-substituted-8-hydroxyadenine derivatives as potent interferon inducers” (J Med Chem, 2006).

The structures appear in SMILES notation. Bounds are passed on as bounds.

Data set [1] concerns Splenocyte. Kind of data set: Induction of IFN in C3H/HeJ mouse splenocytes at 3 nM. The format is functional. A digest of the protocol:
(§1)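 Mouse splenocytes are suspended at 2 × 10⁶ cells/mL in MEM with 5% fetal calf serum, penicillin and streptomycin. They are mixed 1:1 with compound (DMSO stock diluted 500-fold in medium) and cultured 18 h at 37 °C in 5% CO₂. Supernatants are filter-sterilized and stored at -80 °C. IFN (IU/mL) is measured by L929/vesicular stomatitis virus bioassay.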

In data set [2] the test system is Splenocyte. The experiment in a line: Induction of IFN in C3H/HeJ mouse splenocytes at 10 nM. The format is functional. A digest of the protocol: as §1
Data set [3] deals with Splenocyte. Kind of data set: Induction of IFN in C3H/HeJ mouse splenocytes at 30 nM. The format is functional. In outline:
as §1

Data set [4] relates to Splenocyte. Kind of data set: Induction of IFN in C3H/HeJ mouse splenocytes at 100 nM. The format is functional. In outline: as §1
In data set [5] the test system is Mus musculus. Kind of data set: Induction of IFN in BALB/c mice at 0.1 mg/kg, po. The format is functional.
In data set [6] the test system is Mus musculus. Kind of data set: Induction of IFN in BALB/c mice at 0.3 mg/kg, po. The format is functional.
Data set [7] has as its system Splenocyte. The experiment in a line: Induction of IFN in C3H/HeJ mouse splenocytes at 1 nM. The format is functional. A digest of the protocol:
as §1

Data set [8] deals with Cynomolgus monkey. Kind of data set: Induction of IFN in cynomolgus monkey at 0.1 mg/kg, po. The format is functional, Macaca fascicularis.
For data set [9], the system named is Cynomolgus monkey. Kind of data set: Induction of IFN in cynomolgus monkey at 0.3 mg/kg, po. The format is functional, Macaca fascicularis.
Data set [10] concerns Cynomolgus monkey. The experiment in a line: Induction of IFN in cynomolgus monkey at 1 mg/kg, po. The format is functional, Macaca fascicularis.
Data set [11] relates to Mustela putorius furo. The experiment in a line: Emetic activities in ferret at 0.3 mg/kg, po. The format is organism-based. The arrangement: dose 0.3 mg/kg, route oral. Conditions: in vivo; call rule not given here. In outline:
(§2)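 Oral dosing of male ferrets (4 months old) with compound in 0.5% sodium carboxymethyl cellulose vehicle; doses 0.3-30 mg/kg, 5 animals per group. Animals housed singly, video-recorded continuously for 6 h. Tapes scored afterwards for presence or absence of vomiting; reported as number vomiting per group.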

Data set [12] relates to Mustela putorius furo. Kind of data set: Emetic activities in ferret at 3 mg/kg, po. The format is organism-based. Set-up: dose 3 mg/kg, route oral. The conditions noted are these: in vivo. In outline:
as §2

Data set [13] concerns Mustela putorius furo. The experiment in a line: Emetic activities in ferret at 30 mg/kg, po. The format is organism-based. The arrangement: dose 30 mg/kg, route oral. The conditions noted are these: in vivo. A digest of the protocol:
as §2

Data set [14] in a line: Cmax in ferret at 3 mg/kg, po. The format is ADME, organism-based, Mustela putorius furo. Set-up: dose 3 mg/kg, route oral. Conditions: in vivo. In outline: (§3)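 Male ferrets, 4 months old, dosed orally with compound suspended in 0.5% sodium carboxymethyl cellulose. Blood (0.5 mL) drawn from jugular vein; serum separated at 1630g, 10 min, 4 °C, stored at -20 °C. Compound concentration measured by HPLC; maximum concentration reported in ng/mL.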

The nature of data set [15]: Cmax in ferret at 30 mg/kg, po. The format is ADME, organism-based, Mustela putorius furo. The arrangement: dose 30 mg/kg, route oral. Conditions: in vivo. A digest of the protocol: as §3

As for `CCCCNc1nc(N)c2nc(O)n(Cc3ccc(C)nc3)c2n1`, the Activity in [1] is reported as 4.4 IU/ml; in [2], 7.8 IU/ml; in data set [3], 3.7 IU/ml; in data set [4], 1.4 IU/ml; in data set [5] it was 393 IU/ml; in data set [6], 1891 IU/ml. Further, the Activity is recorded as less than 0.5 IU/ml in data set [7]; 121 IU/ml in data set [8]; 591 IU/ml in data set [9]; 34810 IU/ml in [10]; “Not Active” in data set [11]; “Not Active” in [12]. The Activity result in [13] was “Not Active”. The Cmax in [14] stood at 20.8 ng/mL; in data set [15], 1020 ng/mL.
As for `CCCCNc1nc(N)c2nc(O)n(Cc3ccc(N(C)C)nc3)c2n1`, the Activity in [1] was 4.9 IU/ml; in data set [2] it was 9.4 IU/ml; in [3], 5.1 IU/ml; in [4], 2.7 IU/ml; in [5], less than 5 IU/ml; in [7], less than 0.5 IU/ml.
As for `CCCCNc1nc(N)c2nc(O)n(Cc3cncc(C)c3)c2n1`, the Activity in data set [1] is reported as 1.9 IU/ml; in data set [2], 2.4 IU/ml; in data set [3], 2.1 IU/ml; in data set [4], 4.6 IU/ml; in data set [7] it was less than 0.5 IU/ml.
For the molecule `CCCCNc1nc(N)c2nc(O)n(Cc3cccnc3)c2n1`, the Activity is 1.6 IU/ml in data set [1]; 32.5 IU/ml in [2]; 16.6 IU/ml in data set [3]; 8.1 IU/ml in [4]; 76 IU/ml in data set [5]; 327 IU/ml in data set [6]. In data set [7], this molecule registered an Activity of less than 0.5 IU/ml.
On to `CCOCc1nc2c(N)nc3ccccc3c2n1CC(C)(C)O` [RESIQUIMOD], for which the Activity amounted to 2.8 IU/ml in data set [1]; 11 IU/ml in [2]; 7 IU/ml in data set [3]; 4 IU/ml in data set [4]; 1176 IU/ml in [5]; 1714 IU/ml in data set [6]. In addition, the Activity was less than 0.5 IU/ml in data set [7]; 7 IU/ml in data set [8]; 13 IU/ml in [9]; 44037 IU/ml in data set [10]; “Active” in data set [11]; “Active” in [12]. This molecule also came in with a Cmax in [14] of 1180 ng/mL.
For `CCCCNc1nc(N)c2nc(O)n(Cc3ccc(Cl)nc3)c2n1`, the Activity in [1] is 5.6 IU/ml; in [2] it was 6.8 IU/ml; in data set [3] it was 2.6 IU/ml; in [4] it was 1.5 IU/ml; in [5] it was 811 IU/ml; in [6], 1826 IU/ml. Moreover, the Activity in data set [7] is less than 0.5 IU/ml; in data set [8], 0 IU/ml; in [9] it was 19 IU/ml; in data set [10], 3602 IU/ml; in [11], “Not Active”; in [12] it was “Not Active”. Further, the Activity entry in data set [13] is listed as “Not Active”. Also, the Cmax in [14] was found to be 20.1 ng/mL; in [15], 275 ng/mL.
On to `CCCCNc1nc(N)c2nc(O)n(Cc3ccc([N+](=O)[O-])cc3)c2n1`, for which the Activity in data set [1] is given as less than 0.5 IU/ml; in data set [2] it was 11.6 IU/ml; in [3] it was 4.5 IU/ml; in data set [4] it was 2 IU/ml; in [5] it was 61 IU/ml; in data set [6] it was 444 IU/ml.
As for `CCCCNc1nc(N)c2nc(O)n(Cc3ccc(OC)nc3)c2n1`, the Activity in data set [1] is recorded as 8.2 IU/ml; in data set [2] it was 13.4 IU/ml; in [3], 3 IU/ml; in data set [4], 1 IU/ml; in data set [5], 375 IU/ml; in [6], 1920 IU/ml. Further, the Activity was less than 0.5 IU/ml in data set [7]; 3 IU/ml in [8]; 244 IU/ml in data set [9]; 17422 IU/ml in data set [10]; “Not Active” in data set [11]; “Not Active” in [12]. Further, the Activity entry in data set [13] is reported as “Not Active”. For the same molecule, the Cmax in data set [14] was 109 ng/mL; in data set [15], 1200 ng/mL.
